Assay results published in ChEMBL document CHEMBL1130120, “N-arylpiperazinyl-N'-propylamino derivatives of heteroaryl amides as functional uroselective alpha 1-adrenoceptor antagonists” (J Med Chem, 1997).

Assays:
[1] = biological target: T1, Alpha-1D adrenergic receptor (Rattus norvegicus, UniProt P23944); test: Antagonistic activity against rat aorta for affinity estimates representative of the Alpha-1D adrenergic receptor; type: functional, tissue-based; conditions: read-out: pA2 (converted)
T1 sequence (P23944 whole entry): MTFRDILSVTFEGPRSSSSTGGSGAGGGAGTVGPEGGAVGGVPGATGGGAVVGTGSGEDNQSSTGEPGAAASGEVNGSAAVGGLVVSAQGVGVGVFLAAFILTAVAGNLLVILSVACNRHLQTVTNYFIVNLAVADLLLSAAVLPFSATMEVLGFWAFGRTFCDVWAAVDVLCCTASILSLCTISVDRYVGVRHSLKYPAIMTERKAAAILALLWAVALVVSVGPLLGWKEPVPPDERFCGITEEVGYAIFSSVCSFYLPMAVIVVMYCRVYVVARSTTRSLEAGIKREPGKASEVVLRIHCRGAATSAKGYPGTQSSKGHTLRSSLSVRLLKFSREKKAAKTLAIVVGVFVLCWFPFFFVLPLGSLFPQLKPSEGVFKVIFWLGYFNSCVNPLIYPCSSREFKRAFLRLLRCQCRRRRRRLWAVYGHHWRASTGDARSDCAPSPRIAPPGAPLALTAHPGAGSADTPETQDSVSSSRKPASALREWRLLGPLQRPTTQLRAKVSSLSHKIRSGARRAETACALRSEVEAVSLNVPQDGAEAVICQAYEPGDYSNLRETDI
In short: (§1)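 Isolated smooth-muscle tissue with cumulative norepinephrine concentration–effect curves (rat aorta, human lower urinary tract). Affinity obtained by full Schild regression for some antagonists. […] Competitive, reversible interaction at a single subtype assumed.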

[2] = biological target: T2, Alpha-1A adrenergic receptor (Oryctolagus cuniculus, UniProt O02824); test: Antagonistic activity against alpha 1A/1L receptor was assessed in a rabbit bladder neck functional assay; conditions: read-out: pA2 (converted)
T2 sequence (O02824 whole entry): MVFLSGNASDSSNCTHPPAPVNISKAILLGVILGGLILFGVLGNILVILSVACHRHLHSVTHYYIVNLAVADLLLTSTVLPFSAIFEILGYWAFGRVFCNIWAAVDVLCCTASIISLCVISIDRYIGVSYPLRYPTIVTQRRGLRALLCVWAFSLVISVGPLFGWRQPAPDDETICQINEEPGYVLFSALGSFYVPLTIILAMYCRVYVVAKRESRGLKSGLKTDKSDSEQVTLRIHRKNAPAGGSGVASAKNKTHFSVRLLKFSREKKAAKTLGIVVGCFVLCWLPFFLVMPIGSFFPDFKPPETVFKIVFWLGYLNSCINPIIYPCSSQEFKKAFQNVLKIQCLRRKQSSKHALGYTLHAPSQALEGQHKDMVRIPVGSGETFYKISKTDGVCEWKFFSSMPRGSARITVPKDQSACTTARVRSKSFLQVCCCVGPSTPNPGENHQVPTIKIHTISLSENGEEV

D(2) dopamine receptor = D(2) dopamine receptor (Homo sapiens, UniProt P14416); test: The compound's binding affinity against Dopamine receptor D2
[3] = biological target: Adrenergic receptor alpha-1 (Homo sapiens) (UniProt P35348+P25100+P35368); test: The compound was screened in vitro for functional activity against Alpha-1 adrenergic receptor subtypes of human prostate tissue; in short: as §1
[4] = biological target: T3, 5-hydroxytryptamine receptor 1A (Mus musculus) (UniProt Q64264); test: The compound's binding affinity against 5-hydroxytryptamine 1A receptor
T3 sequence (whole entry): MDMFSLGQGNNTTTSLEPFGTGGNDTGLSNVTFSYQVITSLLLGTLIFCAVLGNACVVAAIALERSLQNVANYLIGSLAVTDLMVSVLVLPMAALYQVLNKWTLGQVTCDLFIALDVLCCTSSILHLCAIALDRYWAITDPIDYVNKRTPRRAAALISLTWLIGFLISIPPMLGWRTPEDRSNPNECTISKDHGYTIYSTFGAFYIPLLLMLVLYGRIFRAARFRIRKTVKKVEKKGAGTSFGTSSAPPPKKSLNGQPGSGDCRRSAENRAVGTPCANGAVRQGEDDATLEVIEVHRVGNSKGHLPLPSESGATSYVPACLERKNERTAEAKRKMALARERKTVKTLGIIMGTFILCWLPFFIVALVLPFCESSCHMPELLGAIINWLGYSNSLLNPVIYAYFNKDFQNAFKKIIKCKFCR

[5] = biological target: T4, Alpha-2B adrenergic receptor (Rattus norvegicus, UniProt P19328); test: The compound's binding affinity against Alpha-2B adrenergic receptor from rat kidney homogenate in the presence of phentolamine
T4 sequence (P19328 whole entry): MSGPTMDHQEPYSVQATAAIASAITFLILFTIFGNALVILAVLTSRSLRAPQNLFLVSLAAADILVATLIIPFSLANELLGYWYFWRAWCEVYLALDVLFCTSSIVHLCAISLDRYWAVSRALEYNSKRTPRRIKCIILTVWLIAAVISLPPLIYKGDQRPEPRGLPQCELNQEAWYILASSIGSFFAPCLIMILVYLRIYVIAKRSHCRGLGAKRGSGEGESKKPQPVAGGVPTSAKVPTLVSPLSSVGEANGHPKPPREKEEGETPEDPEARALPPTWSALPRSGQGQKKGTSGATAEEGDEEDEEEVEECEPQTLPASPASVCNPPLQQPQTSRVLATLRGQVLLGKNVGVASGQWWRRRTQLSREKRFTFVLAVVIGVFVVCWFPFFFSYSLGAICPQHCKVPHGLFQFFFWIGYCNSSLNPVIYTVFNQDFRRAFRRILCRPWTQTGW

[6] = biological target: T5, Adrenergic receptor alpha-1 (Homo sapiens, UniProt P35348+P25100+P35368); test: Activity against Alpha-1 adrenergic receptor subtypes of human prostate tissue; type: functional
T5 sequence (P35348 whole entry): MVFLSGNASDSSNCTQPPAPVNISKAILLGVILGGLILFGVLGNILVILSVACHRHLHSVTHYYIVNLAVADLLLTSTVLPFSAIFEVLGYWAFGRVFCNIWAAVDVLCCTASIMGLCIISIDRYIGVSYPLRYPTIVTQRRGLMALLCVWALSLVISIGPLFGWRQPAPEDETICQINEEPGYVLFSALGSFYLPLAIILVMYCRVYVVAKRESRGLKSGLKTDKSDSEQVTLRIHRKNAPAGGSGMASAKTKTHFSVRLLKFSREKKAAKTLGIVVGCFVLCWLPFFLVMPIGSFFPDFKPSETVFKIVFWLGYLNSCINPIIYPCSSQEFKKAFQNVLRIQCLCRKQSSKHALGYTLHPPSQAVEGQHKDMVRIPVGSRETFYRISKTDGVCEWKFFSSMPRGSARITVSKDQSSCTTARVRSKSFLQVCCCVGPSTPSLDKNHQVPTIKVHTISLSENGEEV
T5 sequence (P25100 whole entry): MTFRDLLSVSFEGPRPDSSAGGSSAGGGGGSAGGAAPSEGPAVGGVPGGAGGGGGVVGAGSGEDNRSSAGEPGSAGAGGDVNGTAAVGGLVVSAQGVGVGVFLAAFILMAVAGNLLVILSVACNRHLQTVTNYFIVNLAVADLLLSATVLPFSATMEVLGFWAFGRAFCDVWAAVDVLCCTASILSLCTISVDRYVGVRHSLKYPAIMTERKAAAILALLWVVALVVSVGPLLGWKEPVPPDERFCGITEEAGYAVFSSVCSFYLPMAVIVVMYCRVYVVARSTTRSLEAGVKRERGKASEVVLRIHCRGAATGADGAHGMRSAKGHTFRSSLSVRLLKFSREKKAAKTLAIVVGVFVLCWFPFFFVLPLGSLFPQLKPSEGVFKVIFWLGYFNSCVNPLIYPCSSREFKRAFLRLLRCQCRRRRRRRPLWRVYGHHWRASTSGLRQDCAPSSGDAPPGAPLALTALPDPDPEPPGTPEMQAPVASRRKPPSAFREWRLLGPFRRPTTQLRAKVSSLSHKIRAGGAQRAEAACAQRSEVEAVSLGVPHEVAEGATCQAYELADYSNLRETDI
T5 sequence (P35368 whole entry): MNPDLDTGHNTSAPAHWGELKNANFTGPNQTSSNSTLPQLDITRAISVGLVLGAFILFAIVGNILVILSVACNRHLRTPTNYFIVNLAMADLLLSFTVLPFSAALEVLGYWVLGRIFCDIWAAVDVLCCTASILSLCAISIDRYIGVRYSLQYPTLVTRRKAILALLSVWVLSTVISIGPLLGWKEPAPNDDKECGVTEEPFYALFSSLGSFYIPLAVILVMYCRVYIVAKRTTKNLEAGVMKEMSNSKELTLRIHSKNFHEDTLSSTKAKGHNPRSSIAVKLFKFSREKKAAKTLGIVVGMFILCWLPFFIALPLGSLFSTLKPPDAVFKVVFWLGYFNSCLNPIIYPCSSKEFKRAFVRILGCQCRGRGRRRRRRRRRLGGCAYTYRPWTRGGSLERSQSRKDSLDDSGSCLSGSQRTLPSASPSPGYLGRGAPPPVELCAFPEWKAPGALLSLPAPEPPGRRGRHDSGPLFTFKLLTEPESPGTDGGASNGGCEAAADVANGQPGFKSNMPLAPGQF
In short: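 Isolated smooth-muscle tissue with cumulative norepinephrine concentration–effect curves (rat aorta, human lower urinary tract). Affinity obtained by full Schild regression for some antagonists. Competitive, reversible interaction at a single subtype assumed.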

[7] = biological target: T6, Alpha-1A adrenergic receptor (Bos taurus, UniProt P18130); test: In vitro for the displacement of [3H]prazosin binding to bovine Alpha-1A adrenergic receptor
T6 sequence (P18130 whole entry): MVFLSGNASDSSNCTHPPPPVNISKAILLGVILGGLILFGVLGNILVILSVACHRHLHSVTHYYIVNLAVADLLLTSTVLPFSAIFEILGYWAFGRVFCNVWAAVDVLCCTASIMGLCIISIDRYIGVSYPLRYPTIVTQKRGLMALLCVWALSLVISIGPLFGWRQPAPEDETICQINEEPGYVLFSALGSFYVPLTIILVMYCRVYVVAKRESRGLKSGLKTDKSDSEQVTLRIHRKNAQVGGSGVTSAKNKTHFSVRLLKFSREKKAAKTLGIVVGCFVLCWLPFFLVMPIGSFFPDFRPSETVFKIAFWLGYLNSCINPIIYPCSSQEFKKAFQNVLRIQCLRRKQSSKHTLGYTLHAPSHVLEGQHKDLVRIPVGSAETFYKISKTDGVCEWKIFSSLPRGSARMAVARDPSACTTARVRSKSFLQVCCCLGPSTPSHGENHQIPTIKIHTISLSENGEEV

[8] = biological target: T6, Alpha-1A adrenergic receptor; test: The compound was screened in vitro for the displacement of [3H]prazosin binding to bovine Alpha-1A adrenergic receptor

Sequence of D(2) dopamine receptor (P14416 whole entry): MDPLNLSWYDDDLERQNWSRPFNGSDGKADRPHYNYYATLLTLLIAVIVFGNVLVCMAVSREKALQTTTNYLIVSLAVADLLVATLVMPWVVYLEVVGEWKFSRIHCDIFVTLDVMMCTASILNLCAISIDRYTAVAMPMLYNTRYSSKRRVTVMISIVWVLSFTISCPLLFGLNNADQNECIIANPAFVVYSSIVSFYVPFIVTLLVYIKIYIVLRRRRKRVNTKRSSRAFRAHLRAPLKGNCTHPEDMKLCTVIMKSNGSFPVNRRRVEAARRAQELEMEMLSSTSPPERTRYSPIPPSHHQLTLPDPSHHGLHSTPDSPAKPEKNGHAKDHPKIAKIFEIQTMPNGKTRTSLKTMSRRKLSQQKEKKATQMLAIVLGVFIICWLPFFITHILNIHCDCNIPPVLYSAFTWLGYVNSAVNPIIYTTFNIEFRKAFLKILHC

| SMILES | Kb [1] [nM] | Kb [2] [nM] | pKi (D(2) dopamine receptor) | pA2 [3] | pKi [4] | Ki (D(2) dopamine receptor) [nM] | Ki [5] [nM] | pA2 [6] | Ki [7] [nM] | Ki [8] [nM] |
| --- | --- | --- | --- | --- | --- | --- | --- | --- | --- | --- |
| COc1cc(F)ccc1N1CCN(CCCNc2c(C(=O)N(C)C)cnc3c2c(C)nn3C)CC1 | 316 | 1.26 | 6.4 | 9.3 | 6.5 |  |  |  |  |  |
| CN(C)C(=O)c1cccnc1NCCCN1CCN(c2ccccc2-c2ccccc2)CC1 | 63.1 | 1.26 |  |  |  | 126 | 79.4 |  |  |  |
| Cc1nn(C)c2ncc(C(=O)N(C)C)c(NCCCN3CCN(c4ccccc4OCC(F)(F)F)CC3)c12 | 126 | 0.501 | 8.1 | 9 | 7.5 |  |  |  |  |  |
| COc1ccccc1N1CCN(CCCNc2ncccc2C(=O)NC(C)(C)C)CC1 | 10 | 1.26 |  |  |  |  |  | 8.7 | 1.58 |  |

The remaining lines, values ahead:

| Kb [1] [nM] | Kb [2] [nM] | pKi (D(2) dopamine receptor) | pA2 [3] | pKi [4] | Ki (D(2) dopamine receptor) [nM] | Ki [5] [nM] | pA2 [6] | Ki [7] [nM] | Ki [8] [nM] | SMILES |
| --- | --- | --- | --- | --- | --- | --- | --- | --- | --- | --- |
| 63.1 | 1.58 | 6.7 | 8.5 | 6.7 |  |  |  |  |  | COc1cc(F)ccc1N1CCN(CCCNc2ncccc2C(=O)N(C)C)CC1 |
| 20 | 1.58 | 7.4 | 8.5 | 7.6 |  |  |  |  | 0.794 | COc1ccccc1N1CCN(CCCNc2ncccc2C(=O)N(C)C)CC1 |
